19 compounds from ChEMBL document CHEMBL1155265, “Design, synthesis and in vitro antibacterial/antifungal evaluation of novel 1-ethyl-6-fluoro-1,4-dihydro-4-oxo-7(1-piperazinyl)quinoline-3-carboxylic acid derivatives” (2009) can be followed below.

What all share (assay type): functional
Test [1] has as its system Xanthomonas oryzae. Nature of the test: Antibacterial activity against Xanthomonas oryzae at 50 mg/L after 24 hrs by agar well diffusion method. As to conditions: read-out: DIZ.
In test [2] the test system is Xanthomonas axonopodis. Nature of the test: Antibacterial activity against Xanthomonas axonopodis at 50 mg/L after 24 hrs by agar well diffusion method. To be noted: read-out: DIZ. Summed up: (§1)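 Bacteria plated as 0.8 mL of 24-h-old inoculum mixed into 60 mL sterile molten agar cooled to 45 °C, poured into three dishes. Wells bored with centres at least 24 mm apart. Test sample at 50 mg/L in DMSO added to wells. DMSO served as negative control and agricultural streptomycin sulfate as positive control. Read-out was inhibition zone diameter (mm).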

Test [3] concerns Erwinia. Nature of the test: Antibacterial activity against Erwinia aroideae at 50 mg/L after 24 hrs by agar well diffusion method. To be noted: read-out: DIZ. In a few lines:
as §1

Test [4] has as its system Bacillus subtilis. Kind of test: Antibacterial activity against Bacillus subtilis at 50 mg/L after 24 hrs by agar well diffusion method. To be noted: read-out: DIZ. Summed up:
as §1

The subject of test [5] is Ralstonia solanacearum. Nature of the test: Antibacterial activity against Ralstonia solanacearum at 50 mg/L after 24 hrs by agar well diffusion method. As to conditions: read-out: DIZ.
In test [6] the test system is Rhizoctonia solani. Kind of test: Antifungal activity against Rhizoctonia solani at 200 mg/L by plate growth rate method. To be noted: read-out: GI. Summed up: (§2)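 Compound dissolved in DMSO and mixed into molten PDA at 45 °C at 200 mg/L, then plates allowed to set. A 5 mm mycelial agar disc was placed at the centre. Plates were incubated at 28 °C in the dark until the untreated control covered the plate. Colony diameters were measured and growth inhibition calculated by Abbott's formula. Each compound was tested three times.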

The test system of test [7] is Fusarium graminearum. Kind of test: Antifungal activity against Gibberella zeae at 200 mg/L by plate growth rate method. To be noted: read-out: GI. In a few lines: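 Plate growth rate method: compound dissolved in DMSO, mixed into sterile PDA at 45 °C to 200 mg/L, plates poured. A 5 mm mycelium agar disc placed centrally; incubated at 28 °C in the dark until the untreated control covered the plate. Colony diameters measured; growth inhibition computed by Abbott's formula. Each compound tested three times.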

Test [8] deals with Cytospora mali. Kind of test: Antifungal activity against Valsa mali at 200 mg/L by plate growth rate method. To be noted: read-out: GI. Summed up:
as §2

The structures appear in SMILES notation.

Turning to `CCn1cc(C(=O)O)c(=O)c2cc(F)c(N3CCN(C(=O)c4ccccc4)CC3)cc21`, the zone of inhibition at 50 µg/mL turned out to be 22.7 mm in test [1]; 15.8 mm in test [2]; 17.9 mm in test [3]; 20.7 mm in test [4]; 5.92 mm in test [5]. For the same compound, the values for the inhibition of growth at 200 µg/mL in test [6], in test [7] and in test [8] were 25%, 23% and 42%, respectively.

With `CCn1cc(C(=O)O)c(=O)c2cc(F)c(N3CCN(C(=O)COc4ccccc4Cl)CC3)cc21`, the zone of inhibition at 50 µg/mL in test [1] came out at 17.2 mm; in test [2], 10.4 mm; in test [3], 11.8 mm; in test [4], 14.2 mm; in test [5] it was 4.67 mm. For the same compound, the inhibition of growth at 200 µg/mL in test [6] is 3%; in test [7], 10%; in test [8], 12%.

Consider `CCn1cc(C(=O)O)c(=O)c2cc(F)c(N3CCN(C(=O)c4ccccc4Br)CC3)cc21`, for which the zone of inhibition at 50 µg/mL in test [1] came out at 16.5 mm; in test [2], 14.6 mm; in test [3] it was 16.2 mm; in test [4] it was 20.1 mm; in test [5], 8.14 mm. Besides, the values for the inhibition of growth at 200 µg/mL in test [6], in test [7] and in test [8] were 15%, 34% and 44%, respectively.

On to `CCn1cc(C(=O)O)c(=O)c2cc(F)c(N3CCN(C(=O)COc4ccc(OC)cc4)CC3)cc21`, for which the zone of inhibition at 50 µg/mL in test [1] worked out at 14.5 mm; in test [2], 12.5 mm; in test [3], 15.2 mm; in test [4] it was 17.6 mm; in test [5] it was 6.31 mm. For the same compound, the inhibition of growth at 200 µg/mL was 60% in test [6], 17% in test [7] and 10% in test [8].

On to `CCn1cc(C(=O)O)c(=O)c2cc(F)c(N3CCN(C(=O)c4ccccc4Cl)CC3)cc21`, for which the zone of inhibition at 50 µg/mL in test [1] amounted to 16.9 mm; in test [2] it was 14.2 mm; in test [3] it was 16 mm; in test [4], 19 mm; in test [5] it was 8.97 mm. Moreover, the inhibition of growth at 200 µg/mL in test [6] was 5%; in test [7], 27%; in test [8] it was 41%.

On to `CCn1cc(C(=O)O)c(=O)c2cc(F)c(N3CCN(C(=O)COc4ccc(C(C)(C)C)cc4)CC3)cc21`, for which the zone of inhibition at 50 µg/mL in test [1] was found to be 5.81 mm; in test [2] it was 6.41 mm; in test [3], 8.52 mm; in test [4], 10.8 mm; in test [5] it was 10.9 mm. Besides, the figures for the inhibition of growth at 200 µg/mL in test [6], in test [7] and in test [8] were 53%, 28% and 14%, respectively.

For `CCn1cc(C(=O)O)c(=O)c2cc(F)c(N3CCN(C(=O)c4ccc(C)cc4)CC3)cc21`, the zone of inhibition at 50 µg/mL in test [1] was 19.7 mm; in test [2], 13 mm; in test [3] it was 14.6 mm; in test [4], 17.1 mm; in test [5], 3.22 mm. The inhibition of growth at 200 µg/mL in test [6] stood at 36%; in test [7], 28%; in test [8], 37%.

Consider `CCn1cc(C(=O)O)c(=O)c2cc(F)c(N3CCN(C(=O)c4ccc(Cl)cc4)CC3)cc21`, for which the zone of inhibition at 50 µg/mL in test [1] was 17.7 mm; in test [2] it was 12.9 mm; in test [3], 16.6 mm; in test [4] it was 18.5 mm; in test [5], 1.47 mm. Also, the values for the inhibition of growth at 200 µg/mL in test [6], in test [7] and in test [8] were 21%, 27% and 16%, respectively.

Turning to `CCn1cc(C(=O)O)c(=O)c2cc(F)c(N3CCN(C(=O)COc4ccc(F)cc4)CC3)cc21`, the zone of inhibition at 50 µg/mL in test [1] was 11 mm; in test [2], 11.1 mm; in test [3], 13.3 mm; in test [4], 13.9 mm; in test [5], 3.31 mm. Moreover, the inhibition of growth at 200 µg/mL in test [6] was 52%; in test [7] it was 15%; in test [8], 12%.

On to `CCn1cc(C(=O)O)c(=O)c2cc(F)c(N3CCN(C(=O)Cc4cccc5ccccc45)CC3)cc21`, for which the zone of inhibition at 50 µg/mL in test [1] is 9.35 mm; in test [2], 9.99 mm; in test [3], 10.4 mm; in test [4], 13.2 mm; in test [5], 0 mm. Moreover, the inhibition of growth at 200 µg/mL was found to be 5% in test [6], 12% in test [7] and 0% in test [8].

For `CCn1cc(C(=O)O)c(=O)c2cc(F)c(N3CCN(C(=O)COc4ccccc4OC)CC3)cc21`, the zone of inhibition at 50 µg/mL in test [1] is 11.9 mm; in test [2], 11 mm; in test [3], 12.9 mm; in test [4], 17.7 mm; in test [5] it was 4.97 mm. The inhibition of growth at 200 µg/mL in test [6] was 0%; in test [7], 14%; in test [8], 7%.

In the case of `CCn1cc(C(=O)O)c(=O)c2cc(F)c(N3CCN(C(=O)COc4ccc(Br)cc4)CC3)cc21`, the zone of inhibition at 50 µg/mL turned out to be 8.02 mm in test [1]; 10.7 mm in test [2]; 8.94 mm in test [3]; 12.7 mm in test [4]; 7.47 mm in test [5]. Further, the inhibition of growth at 200 µg/mL in test [6] was 49%; in test [7], 6%; in test [8], 9%.

On to `CCn1cc(C(=O)O)c(=O)c2cc(F)c(N3CCN(C(=O)/C=C/c4ccccc4)CC3)cc21`, for which the zone of inhibition at 50 µg/mL is 11.7 mm in test [1]; 12.1 mm in test [2]; 10.8 mm in test [3]; 15.2 mm in test [4]; 4.64 mm in test [5]. Further, the inhibition of growth at 200 µg/mL in test [6] came out at 29%; in test [7], 5%; in test [8], 9%.

As to `CCn1cc(C(=O)O)c(=O)c2cc(F)c(N3CCN(C(=O)/C=C/c4ccc(OC)cc4)CC3)cc21`, the zone of inhibition at 50 µg/mL in test [1] was 5.35 mm; in test [2], 6.83 mm; in test [3] it was 8.02 mm; in test [4] it was 8.91 mm; in test [5] it was 0 mm. Further, the inhibition of growth at 200 µg/mL in test [6] came to 94%; in test [7], 1%; in test [8], 5%.

For the compound `CCn1cc(C(=O)O)c(=O)c2cc(F)c(N3CCN(C(=O)COc4ccc(Cl)cc4Cl)CC3)cc21`, the zone of inhibition at 50 µg/mL in test [1] worked out at 10 mm; in test [2], 8.16 mm; in test [3], 8.52 mm; in test [4], 9.91 mm; in test [5], 0.5 mm. Also, the inhibition of growth at 200 µg/mL in test [6] was 72%; in test [7], 5%; in test [8], 17%.

Regarding `CCn1cc(C(=O)O)c(=O)c2cc(F)c(N3CCN(C(=O)/C=C/c4ccc(Cl)cc4Cl)CC3)cc21`, the zone of inhibition at 50 µg/mL in test [1] stood at 4.44 mm; in test [2], 5.91 mm; in test [3] it was 2.92 mm; in test [4], 2.08 mm; in test [5] it was 0 mm. Also, the inhibition of growth at 200 µg/mL in test [6] came to 0%; in test [7] it was 2%; in test [8] it was 6%.

Consider `CCn1cc(C(=O)O)c(=O)c2cc(F)c(N3CCN(C(=O)c4ccccc4O)CC3)cc21`, for which the zone of inhibition at 50 µg/mL in test [1] stood at 16.7 mm; in test [2], 14.4 mm; in test [3], 16.5 mm; in test [4] it was 22.7 mm; in test [5], 2.06 mm. Also, the values for the inhibition of growth at 200 µg/mL in test [6], in test [7] and in test [8] were 0%, 15% and 17%, respectively.

As to `COC(=O)Nc1nc2ccccc2[nH]1` [CARBENDAZIM], the inhibition of growth at 200 µg/mL in test [6] was found to be 100%; in test [7] it was 100%; in test [8] it was 95%.

For the compound `CN[C@@H]1[C@H](O[C@H]2[C@H](O[C@H]3[C@H](O)[C@@H](O)[C@H](N=C(N)N)[C@@H](O)[C@@H]3N=C(N)N)O[C@@H](C)[C@]2(O)C=O)O[C@@H](CO)[C@H](O)[C@H]1O` [STREPTOMYCIN], the zone of inhibition at 50 µg/mL in test [1] came out at 0.81 mm; in test [2], 0.2 mm; in test [3], 0.5 mm; in test [4], 25 mm; in test [5], 17.3 mm.
